From ChEMBL document CHEMBL1130090, “Antitumor agents. 174. 2',3',4',5,6,7-Substituted 2-phenyl-1,8-naphthyridin-4-ones: their synthesis, cytotoxicity, and inhibition of tubulin polymerization” (J Med Chem, 1997)

Experiments:
Format in all cases: functional
[1] = test system: HCT-116; experiment: Concentration which reduced cell growth to 50 % of level against HCT116 colon cancer cell line; conditions: Homo sapiens
[2] = test system: SF-295; experiment: Concentration which reduced cell growth to 50 % of level against SF-295 CNS cancer line; conditions: Homo sapiens
[3] = test system: PC-3; experiment: Concentration which reduced cell growth to 50 % of level against PC-3 prostate cancer line; conditions: Homo sapiens
[4] = test system: MDA-MB-435; experiment: Concentration which reduced cell growth to 50 % of level against MDA-MB-435 breast cancer line; conditions: Homo sapiens
[5] = test system: NCI-H460; experiment: Concentration which reduced cell growth to 50 % of level against NCI-H460 non -small-cell lung cancer cell line; conditions: Homo sapiens
[6] = biological target: Tubulin alpha chain (Sus scrofa) (UniProt P02550); experiment: Inhibition of colchicine binding and evaluated only when polymerization IC50 <=1 uM
How it was run: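 Electrophoretically homogeneous bovine brain tubulin (1.0 µM) incubated 20 min at 37 °C with 5.0 µM [3H]colchicine and 5.0 µM inhibitor in 1.0 M monosodium glutamate (pH 6.6), 1 mM MgCl2, 0.1 mM GTP, 5% (v/v) DMSO. Mixtures filtered through two stacked DEAE-cellulose filters and washed with water. Bound radioactivity counted by liquid scintillation.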

[7] = test system: HL-60; experiment: Concentration which reduced cell growth to 50 % of level against HL-60 (TB) leukemia cell line; conditions: Homo sapiens
[8] = test system: SK-MEL-5; experiment: Concentration which reduced cell growth to 50 % of level against SK-MEL-5 melanoma cell line; conditions: Homo sapiens
[9] = test system: Tumor Cell line; experiment: Cytotoxic effect in human tumor cell lines, tested by the National Cancer Institute; conditions: read-out: Average LogGI50 (converted)
[10] = biological target: Tubulin beta chain (Bos taurus, UniProt Q6B856); experiment: Inhibition of bovine tubulin polymerization
[11] = test system: U-251; experiment: Concentration which reduced cell growth to 50 % of U251 cancer line; conditions: Homo sapiens
[12] = test system: 786-0; experiment: Concentration which reduced cell growth to 50 % of level against 786-0 renal cancer line; conditions: Homo sapiens
[13] = test system: MDA-N; experiment: Concentration which reduced cell growth to 50 % of level against MDA-N breast cancer line; conditions: Homo sapiens
[14] = test system: OVCAR-3; experiment: Concentration which reduced cell growth to 50 % of level against OVCAR-3 ovarian cancer line; conditions: Homo sapiens

Chain of Tubulin alpha chain (Sus scrofa) (P02550 whole entry, looked up): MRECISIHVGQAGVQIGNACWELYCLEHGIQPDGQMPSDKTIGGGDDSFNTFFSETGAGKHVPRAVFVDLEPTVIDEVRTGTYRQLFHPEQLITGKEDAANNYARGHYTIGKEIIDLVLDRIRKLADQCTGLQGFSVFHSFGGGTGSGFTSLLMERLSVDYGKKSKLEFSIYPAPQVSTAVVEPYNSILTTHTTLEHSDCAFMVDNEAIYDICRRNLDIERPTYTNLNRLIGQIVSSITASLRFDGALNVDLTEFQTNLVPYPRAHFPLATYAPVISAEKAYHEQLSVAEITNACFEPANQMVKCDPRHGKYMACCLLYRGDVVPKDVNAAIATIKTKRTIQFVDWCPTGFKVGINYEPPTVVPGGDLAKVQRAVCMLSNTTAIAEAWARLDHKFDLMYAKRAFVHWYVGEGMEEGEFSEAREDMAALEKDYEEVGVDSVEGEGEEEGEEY
Chain of Tubulin beta chain (Q6B856 whole entry): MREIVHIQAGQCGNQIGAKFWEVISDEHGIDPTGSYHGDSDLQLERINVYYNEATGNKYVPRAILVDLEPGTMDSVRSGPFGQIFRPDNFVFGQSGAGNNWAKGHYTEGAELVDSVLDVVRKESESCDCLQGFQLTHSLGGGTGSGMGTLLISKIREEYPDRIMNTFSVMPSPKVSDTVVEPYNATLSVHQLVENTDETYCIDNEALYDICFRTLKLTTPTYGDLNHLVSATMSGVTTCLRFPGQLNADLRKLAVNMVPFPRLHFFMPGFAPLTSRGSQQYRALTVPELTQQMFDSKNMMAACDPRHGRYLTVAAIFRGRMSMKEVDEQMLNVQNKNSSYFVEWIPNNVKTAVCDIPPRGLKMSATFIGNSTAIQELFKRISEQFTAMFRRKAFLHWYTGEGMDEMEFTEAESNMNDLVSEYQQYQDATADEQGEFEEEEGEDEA

SMILES | GI50 [1] [µM] | GI50 [2] [µM] | GI50 [3] [µM] | GI50 [4] [µM] | GI50 [5] [µM] | inhibition [6] [%] | GI50 [7] [µM] | GI50 [8] [µM] | GI50 [9] [µM] | IC50 [10] [µM] | GI50 [11] [µM] | GI50 [12] [µM] | GI50 [13] [µM] | GI50 [14] [µM]
COc1cccc(-c2cc(O)c3cccnc3n2)c1 | 0.0363 | 0.0525 | 0.0933 | < 0.01 | 0.0912 | 27 | 0.0162 | 0.0537 | 0.135 | 0.96 | 0.055 | 0.0617 | < 0.01 | 0.055
COc1cccc(-c2cc(O)c3c(C)ccnc3n2)c1 | 0.0447 | 0.0288 | 0.0263 | < 0.01 | 0.0479 | 28 | 0.0129 | 0.0224 | 0.0589 | 0.62 | 0.0589 | 0.0513 | < 0.01 | 0.0257
Cc1cnc2nc(-c3ccc(F)cc3)cc(O)c2c1 | 24 | 29.5 | 25.7 | 2.63 | 33.9 |  | 2.4 | 21.9 | 26.3 | 20 | 25.1 | 32.4 | 3.02 | 22.4
Oc1cc(-c2ccc(F)cc2)nc2ncccc12 | 42.7 | 50.1 | 45.7 | 12 | 34.7 |  | 12.9 | 30.2 | 45.7 | > 40 | 47.9 | 44.7 | 14.1 | 45.7
COc1ccccc1-c1cc(O)c2cccnc2n1 | 27.5 | 23.4 | 29.5 | 39.8 | 38.9 |  | 38.9 | 31.6 | 40.7 | > 40 | 67.6 | 36.3 | 20 | 47.9
Oc1cc(-c2ccc(Cl)cc2)nc2ncccc12 | 32.4 | 40.7 | 47.9 | 5.89 | 38 |  | 16.6 | 28.8 | 38.9 | 22 | 39.8 | 33.9 | 8.32 | 23.4
Cc1ccc(-c2cc(O)c3cc(C)cnc3n2)cc1 |  |  |  |  |  |  |  |  |  | 2.4 |  |  |  | 
COc1ccc(-c2cc(O)c3c(C)ccnc3n2)cc1 | 6.46 | 19.5 | 18.2 | 2.4 | 6.17 |  | 4.37 | 3.89 | 12.9 | 8.8 | 6.31 | 25.1 | 2.09 | 13.8
COc1ccc(/C=C\c2cc(OC)c(OC)c(OC)c2)cc1O [COMBRETASTATIN A4] |  |  |  |  |  |  |  |  | 0.00661 |  |  |  |  | 
Cc1cc(C)c2c(O)cc(-c3ccc(F)cc3)nc2n1 | 50.1 | 50.1 | 30.2 | 18.6 | 51.3 |  | 15.5 | 26.3 | 40.7 | > 40 | 95.5 | 79.4 | 25.1 | 43.7
COc1ccccc1-c1cc(O)c2c(C)cc(C)nc2n1 | 74.1 | 53.7 | 47.9 | 32.4 | 70.8 |  | 30.2 | 33.9 | 57.5 | > 40 | > 100 | > 100 | 33.1 | 64.6
COc1ccc(-c2cc(O)c3cccnc3n2)cc1 | 17.8 | 64.6 | 31.6 | 20 | 26.3 |  | 12.9 | 34.7 | 38 | > 40 | 53.7 | 56.2 | 20.9 | 30.2
Cc1cnc2nc(-c3ccc(Cl)cc3)cc(O)c2c1 | 2.82 | 2.4 | 1.15 | 0.603 | 3.89 |  | 2.24 | 2.19 | 3.72 | 2 | 3.02 | 6.31 | 0.562 | 2.24
Cc1ccc(-c2cc(O)c3c(C)cc(C)nc3n2)cc1 |  |  |  |  |  |  |  |  |  | 9.8 |  |  |  | 
COc1cccc(-c2cc(O)c3ccccc3n2)c1 |  |  |  |  | 3.98 |  | 2.09 |  | 6.17 |  | 9.55 | 5.13 |  | 
Cc1ccc(-c2cc(O)c3ccc(C)nc3n2)cc1 |  |  |  |  |  |  |  |  |  | 4.9 |  |  |  | 

SMILES | GI50 [1] [µM] | GI50 [2] [µM] | GI50 [3] [µM] | GI50 [4] [µM] | GI50 [5] [µM] | inhibition [6] [%] | GI50 [7] [µM] | GI50 [8] [µM] | GI50 [9] [µM] | IC50 [10] [µM] | GI50 [11] [µM] | GI50 [12] [µM] | GI50 [13] [µM] | GI50 [14] [µM]
COc1cccc(-c2cc(O)c3cc(Cl)cnc3n2)c1 | 0.12 | 0.0603 | 0.138 | 0.0324 | 0.0631 | 35 | 0.0269 | 0.126 | 0.0977 | 0.73 | 0.2 | 0.427 | 0.0316 | 0.49
Cc1ccc2c(O)cc(-c3ccc(Cl)cc3)nc2n1 | 3.31 | 4.57 | 1.66 | 0.912 | 4.47 |  | 2.95 | 4.37 | 4.9 | 11 | 4.79 | 6.31 | 1 | 2.57
COc1cccc(-c2cc(=O)c3ccc(C)nc3[nH]2)c1 | 0.0468 | 0.0302 | 0.0331 | < 0.01 | 0.0437 | 29 | 0.0182 | 0.0339 | 0.0575 |  | 0.0537 | 0.0537 | 0.011 | 0.0224
COc1cc2c(c(OC)c1OC)-c1ccc(OC)c(=O)cc1[C@@H](NC(C)=O)CC2 [COLCHICINE] |  |  |  |  |  |  |  |  | 0.0575 |  |  |  |  | 
COc1ccccc1-c1cc(O)c2cc(C)cnc2n1 | 42.7 | 30.9 | 26.9 | 3.02 | 32.4 |  | 9.55 | 20.4 | 31.6 | 18 | 27.5 | 41.7 | 4.47 | 19.5
COc1ccc(-c2cc(O)c3ccc(C)nc3n2)cc1 | > 100 | 89.1 | > 100 | 42.7 | > 100 |  | > 100 | 47.9 | 91.2 | > 40 | > 100 | > 100 | 55 | > 100
COc1ccccc1-c1cc(O)c2ccc(C)nc2n1 | 38 | > 100 | > 100 | 21.9 | 97.7 |  | 74.1 | 51.3 | 79.4 | > 40 | > 100 | > 100 | 20 | > 100
COc1cccc(-c2cc(O)c3cc(C)cnc3n2)c1 | 0.0224 | 0.0372 | 0.0427 | < 0.01 | 0.0437 | 31 | 0.0191 | 0.0257 | 0.0955 | 0.8 | 0.0447 | 0.0372 | < 0.01 | 0.0417
Cc1ccc(-c2cc(O)c3c(C)ccnc3n2)cc1 |  |  |  |  |  |  |  |  |  | 2.9 |  |  |  | 
Cc1ccc2c(O)cc(-c3ccc(F)cc3)nc2n1 | 33.9 | 37.2 | 20.9 | 5.89 | 33.9 |  | 14.8 | 31.6 | 32.4 | > 40 | 37.2 | 41.7 | 11.7 | 32.4
COc1cc([C@@H]2c3cc4c(cc3[C@H](O)[C@H]3COC(=O)[C@H]23)OCO4)cc(OC)c1OC [PODOFILOX] |  |  |  |  |  | 76 |  |  | 0.0288 |  |  |  |  | 
COc1cccc(-c2cc(O)c3cc(Br)cnc3n2)c1 |  |  |  |  |  |  |  |  |  | 1.5 |  |  |  | 
Cc1ccnc2nc(-c3ccc(Cl)cc3)cc(O)c12 | 3.72 | 5.37 | 2.88 | 0.759 | 3.72 |  | 1.78 | 3.47 | 5.13 | 4.8 | 4.57 | 3.98 | 1.32 | 3.16
Oc1cc(-c2ccc(F)cc2)nc2ncc(Cl)cc12 | 17 | 21.4 | 21.9 | 2.57 | 30.2 |  | 3.89 | 6.61 | 21.9 | 16 | 29.5 | 32.4 | 2.95 | 17.4
COc1cccc(-c2cc(O)c3ccc(C)nc3n2)c1 |  |  |  |  |  |  |  |  |  | 0.75 |  |  |  | 
